Values joined by “and” are separate entries in the source; they are usually repeats but may differ in a detail not shown here. Identical values can stand only once. Like-named read-outs stand apart in the source and are kept apart here. Each block holds one molecule with its values, some of them ahead of it. Where a SMILES comes first, the peptide text is derived from it. The star is where a group is joined. ClAc = O=C(CCl)*; NHOH = ON*
Assays:
[1] = target: T1, rat PAM (Rattus norvegicus, UniProt P14925); experiment: Steady-state kinetics of rat bifunctional PAM substrates; conditions: for (V/K)app / Km: O2 consumption, 5.0 mM ascorbate, pH 6.0, 37 °C; for Km: read-out: KM,app; for Rel. (V/K)app: relative to hippuric acid = 1.0; for (V/K)app as percent of the corresponding glycine substrate: D-alanine substrate vs. corresponding glycine substrate
T1 sequence (P14925 36-715 isoform P14925-2 limits assumed): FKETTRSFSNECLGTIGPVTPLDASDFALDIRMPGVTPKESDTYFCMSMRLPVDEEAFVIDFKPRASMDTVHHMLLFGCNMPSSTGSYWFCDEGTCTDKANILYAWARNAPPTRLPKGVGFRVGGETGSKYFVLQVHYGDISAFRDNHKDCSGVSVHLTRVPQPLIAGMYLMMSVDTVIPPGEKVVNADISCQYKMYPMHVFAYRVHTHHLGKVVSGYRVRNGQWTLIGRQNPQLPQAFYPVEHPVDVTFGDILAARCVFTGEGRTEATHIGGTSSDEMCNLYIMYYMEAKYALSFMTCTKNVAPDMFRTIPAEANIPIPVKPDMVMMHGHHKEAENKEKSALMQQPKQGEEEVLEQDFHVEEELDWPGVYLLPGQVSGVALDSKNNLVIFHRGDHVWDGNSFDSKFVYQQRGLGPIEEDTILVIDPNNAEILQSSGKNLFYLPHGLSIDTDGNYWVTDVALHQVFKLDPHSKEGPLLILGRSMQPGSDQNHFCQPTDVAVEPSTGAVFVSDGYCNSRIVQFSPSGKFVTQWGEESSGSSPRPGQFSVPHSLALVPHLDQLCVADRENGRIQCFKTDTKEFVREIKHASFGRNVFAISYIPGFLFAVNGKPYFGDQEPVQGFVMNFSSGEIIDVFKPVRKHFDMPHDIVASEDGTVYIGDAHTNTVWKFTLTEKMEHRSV

[2] = target: PHM; conditions: cited from earlier work; for Km: read-out: KM,app
[3] = system: B. germanica PHM; experiment: B. germanica PHM inhibition; assay type: biochemical, Blatella germanica; conditions: for RatKi,s/InsectKi,s: ratio rat PAM Ki,s to B. germanica PHM Ki,s; for Ki: read-out: Ki,s vs. B. germanica PHM, N-dansyl-Tyr-Val-Gly amidation
[4] = target: T1, rat PAM; experiment: Bifunctional rat PAM inhibition; assay type: biochemical
[5] = system: DU 145 cells; experiment: Growth of human prostate DU 145 cells; assay type: cell-based; conditions: for antiproliferative concentration relative to Ki,s for PHM: DU 145 cells vs. in vitro Ki,s
How it was run: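 DU 145 cells in EMEM (Earle's salts, 2 mM glutamine, 1.0 mM pyruvate, 0.1 mM amino acids, 10% FBS, penicillin/streptomycin). Grown to 80% confluency, trypsinized, seeded at 50,000 cells/well, adhered 24 h. Medium then replaced with or without test compound; 10 μM 4-HPR as positive control. Counted at 8, 24, 48, 72, 96 h: PBS wash, trypsin/EDTA detachment, Trypan blue, hemacytometer viable/non-viable count.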

[6] = target: PAL activity of rat PAM (Rattus norvegicus, UniProt P14925); experiment: Inhibition of PAL activity; assay type: biochemical; conditions: read-out: inhibition of PAL activity
How it was run: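 Recombinant type A rat medullary thyroid carcinoma PAM (1.5–3.0 μg) started reactions at 37.0 °C. Buffer: 100 mM MES/NaOH pH 6.0, 30 mM NaCl, 1% ethanol, 0.001% Triton X-100. Substrate: 2.0 mM (R,S)-α-hydroxyhippuric acid, with 0 or 750 μM test compound. No-enzyme blank included. TFA quench at 20 min. Glyoxylate measured spectrophotometrically against a standard curve.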

[7] = Ki,s, rat PAM, absence of DMSO, competitive inhibition assumed

- (V/K)app [1]: (8.2 ± 0.3) × 10^3 M^−1 s^−1
- Km [1]: 220 ± 10 µM
- Rel. (V/K)app [1]: 1.3
Molecule: 2-Propylmercaptoacetylglycine [compound 29]

Molecule: methyl ester of N-dansyl-Tyr-Val-Gly
- Ki ([2]; read-out: Ki,s, ref 20a): 54 µM

- Ki [3]: 56 ± 6 µM
- Ki [4, 7]: 380 ± 40 µM
Molecule: O=C(O)CSc1ccccc1 [compound 72, S-Phenylmercaptoacetic Acid]
- RatKi,s/InsectKi,s [3]: 6.9

- Ki [4, 7]: 1400 µM
Molecule: O=C(NCC[C@H](O)C(=O)O)OCc1ccccc1 [compound 75, (S)-N-CBZ-4-amino-2-hydroxybutyric acid]

- Ki [4, 7]: 0.54 ± 0.05 µM
Molecule: CCCCCCCCCCCC(=S)SCC(=O)O [compound 55, S-(Thiolauroyl)thioglycolic acid]

- Ki [4, 7]: 69 ± 7 µM
Molecule: O=C(NC(CSC(=O)c1ccccc1)C(=O)O)c1ccccc1 (stereo in doubt) [compound 68, N,S-Dibenzoyl-L-cysteine]

- Ki [3]: 3.6 ± 0.6 µM
- Ki ([4]; Ki,s, rat PAM, […] DMSO): 13 µM
- Ki [4, 7]: 7.9 ± 2.8 µM
Molecule: O=C(O)CSC(=S)Cc1ccccc1 [compound 60, S-(2-Phenylthioacetyl)thioglycolic acid]
- RatKi,s/InsectKi,s [3]: 2.1
- antiproliferative concentration relative to Ki,s for PHM [5]: ~ 60 fold and 60–300 fold
- concentration showing significant anti-proliferative effects ([5]; DU 145 cells, Fig. 2): > 500 µM

Molecule: O=C(O)CNC(=O)CNC(=O)CCl [compound 34, Chloroacetyl-Gly-Gly] (ClAc-Gly-Gly-OH)
- (V/K)app [1]: (2.1± 0.1) × 10^4 M^−1 s^−1
- Km [1]: 420 ± 30 µM

- increase of (V/K)app over hippurate 1 [1]: ~ 30 fold
- ratio of (V/K)app to that of 3-(2-furyl)acryloylglycine 26 [1]: about 70
Molecule: O=C(O)CNC(=O)CCCCCc1ccccc1 [compound 50, 6-Phenylhexanoylglycine]

Molecule: O=C(NCP(=O)(O)O)c1cccnc1 [compound 80, (Nicotinamidomethyl)phosphonic acid]
- Ki [4]: > 75000 µM
- inhibition of PHM (O2 consumption) ([4]; 28 mM compound, 200 μM N-octanoylglycine as substrate): no inhibition

- (V/K)app [1]: (8.3 ± 0.7) × 10^4 M^−1 s^−1
- Km [1]: 36 ± 4 µM
- Rel. (V/K)app [1]: 13
Molecule: 2-Pyridylmercaptoacetylglycine [compound 47]

- Ki [4, 7]: 300 ± 20 µM
Molecule: O=C(NO)c1ccccc1O [compound 71, Salicylhydroxamic acid]

- Ki [4, 7]: 7.2 ± 0.9 µM
Molecule: CC(NC(=S)c1ccccc1)C(=O)O (stereo not drawn) [compound 59, N-(Thiobenzoyl)-(D,L)-alanine]

- (V/K)app as percent of the corresponding glycine substrate [1]: 0.05–0.3%
Molecule: CC(=O)N[C@H](C)C(=O)O [compound 51, Acetyl-D-alanine]

Molecule: CC1=C(/C=C/C(C)=C/C=C/C(C)=C/C(=O)Nc2ccc(O)cc2)C(C)(C)CCC1 [4-HPR, N-(4-hydroxyphenyl) retinamide, reference compound]
- effect on cell growth (positive control) ([5]; DU 145 cells, 10 μM, 48 hr): completely eliminates cell growth

- Ki [4, 7]: 1500 µM
Molecule: O=C(N[C@H](CO)C(=O)O)c1ccccc1 [compound 76, N-(Benzoyl)-D-serine]

- (V/K)app lower than that of 6-phenylhexanoylglycine 50 [1]: ~ 2.5 fold
Molecule: O=C(O)CNC(=O)CCCCCCCc1ccccc1 [compound 46, 8-Phenyloctanoylglycine]

- Ki [4, 7]: 58 ± 9 µM
Molecule: CC(SC(=S)c1ccccc1)C(=O)O (racemic) [compound 66, S-(Thiobenzoyl)-(R,S)-thiolactic acid]

- (V/K)app as percent of the corresponding glycine substrate [1]: 0.05–0.3%
Molecule: C[C@@H](NC(=O)OCc1ccccc1)C(=O)O [compound 53, CBZ-D-alanine]

- Ki [3]: 0.87 ± 0.11 µM
- Ki ([4]; Ki,s, rat PAM, […] DMSO): 30 µM
- Ki [4, 7]: 9.4 ± 0.8 µM
Molecule: O=C(O)CSC(=S)CCc1ccccc1 [compound 62, S-(3-Phenylthiopropionyl)thioglycolic acid]
- RatKi,s/InsectKi,s [3]: 11

- Ki [4, 7]: 18000 µM
Molecule: O=C(O)CNCc1ccccc1 [compound 79, N-Benzylglycine]

- (V/K)app [1]: (2.5 ± 0.1) × 10^3 M^−1 s^−1
Molecule: 3-Indolylacetylglycine [compound 24]

- Ki ([4]; Ki,s, rat PAM, […] DMSO): 110 ± 20 µM
Molecule: O=C(O)CNC(=S)Nc1ccccc1 [compound 69, N-Phenylthiohydantoic acid]

- Ki [4, 7]: 1000 µM
Molecule: CC(C)C[C@H](NC(=O)[C@@H]1CCCN1)C(=O)NCC(=O)NO [compound 74, Pro-Leu-Gly hydroxamic acid] (H-Pro-Leu-Gly-{NHOH})

- Ki [3]: 92 ± 10 µM
- Ki ([4]; Ki,s, rat PAM, […] DMSO): 49 µM
- Ki [4, 7]: 39 ± 5 µM
Molecule: O=C(O)CSC(=S)c1ccccc1 [compound 64, S-(Thiobenzoyl)thioglycolic acid]

- Ki [4, 7]: 110 ± 10 µM
Molecule: CCOC(=O)CSC(=S)c1ccc(C)cc1 [compound 70, S-(4-Methylthiobenzoyl)thioglycolic acid ethyl ester]

- Ki [4, 7]: 5.7 ± 0.4 µM
Molecule: CC(C#N)(CCC(=O)O)SC(=S)c1ccccc1 (stereo not drawn) [compound 58, S-(Thiobenzoyl)-4-mercapto-4-cyanopentanoic acid]

Molecule: N[C@@H](CCC(=O)N[C@@H](CS)C(=O)NCC(=O)O)C(=O)O [glutathione]
- Km [2]: 130 µM

- (V/K)app as percent of the corresponding glycine substrate [1]: 0.05–0.3%
Molecule: C[C@@H](NC(=O)c1ccccc1)C(=O)O [compound 52, Benzoyl-D-alanine]

- Ki [4, 7]: 1000 µM
Molecule: O=C(O)CONC(=O)c1ccccc1 [compound 73, O-Benzamidoglycolic acid]

- Ki [4, 7]: 7900 µM
Molecule: NCC(=O)NNC(=O)OCc1ccccc1 [compound 78, (CBZ-hydrazido)glycine]

- Ki [4, 7]: 54 ± 4 µM
Molecule: O=C(O)COC(=O)Nc1ccccc1 [compound 65, O-(Phenylcarbamoyl)glycolic acid]

- Ki [3]: 5.4 ± 0.3 µM
- inhibition at 750 µM [6]: ~40%
- Ki [4, 7]: 8.6 ± 1.4 µM
Molecule: O=C(O)CSC(=S)Nc1ccccc1 [compound 61, S-(Phenylthiocarbamoyl)thioglycolic acid]
- RatKi,s/InsectKi,s [3]: 1.6

- Ki [3]: 14 ± 1 µM
- Ki [4, 7]: 3.5 ± 0.4 µM
Molecule: Cc1ccc(C(=S)SCC(=O)O)cc1 [compound 57, S-(4-Methylthiobenzoyl)thioglycolic acid]
- RatKi,s/InsectKi,s [3]: 0.25
- antiproliferative concentration relative to Ki,s for PHM [5]: 60–300 fold

- Ki [3]: 5.5 ± 0.8 µM
- Ki [4, 7]: 2.6 ± 0.7 µM
Molecule: O=C(O)CCSC(=S)Nc1ccccc1 [compound 56, S-(Phenylthiocarbamoyl)-3-mercaptopropionic acid]
- RatKi,s/InsectKi,s [3]: 0.47

Molecule: O=C(O)CNC(=O)c1ccccc1O [salicylurate]
- Km ([2]; ref 23b): 860 µM

— PMC2668526 (Bioorganic & medicinal chemistry, 2008)
